# Laboratory results from publication PMC8867396 (Nature, 2021).
# pKi: −log10 of the molar value. Like-named read-outs stand apart in the source and are kept apart here.
# Experiments:
# [1] = Pharmacokinetics in male CD-1 mice, plasma and brain; format: in vivo; details: 10 mg/kg subcutaneous
# SNI mice = test: Spared nerve injury; format: in vivo; details: for anti-allodynic effect, mechanical thresholds versus vehicle: systemic (subcutaneous) administration to SNI mice
# Outline: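 Spared nerve injury under isoflurane: two sciatic branches ligated and transected, sural nerve intact; mice tested 7–14 days later. Test compound (10, 20 or 30 mg/kg) or vehicle (saline, cyclodextrin, kolliphor) given subcutaneously, random assignment. Hindpaw von Frey thresholds by up-down method at 1, 24, 48 h. Thresholds normalized to each mouse's post-SNI baseline; n = 5–10; ANOVA with Dunnett's test.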
# human σ2 receptor = human σ2 receptor (Homo sapiens, UniProt Q5BJF2); test: Competition binding of [3H]-DTG in Expi293 membranes expressing σ2 receptor; details: for pKi: read-out: σ2 Ki (affinity); for Selectivity (σ1/σ2): ratio of σ1 Ki to σ2 Ki; for Ki: read-out: Ki (nM) σ2, competition with 10 nM [3H]-DTG
# Chain of human σ2 receptor (Q5BJF2 whole entry): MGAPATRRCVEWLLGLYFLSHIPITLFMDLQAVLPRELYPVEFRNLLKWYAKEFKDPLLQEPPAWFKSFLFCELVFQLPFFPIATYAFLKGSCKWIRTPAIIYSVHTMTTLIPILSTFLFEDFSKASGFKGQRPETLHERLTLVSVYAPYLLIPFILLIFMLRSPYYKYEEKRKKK
# Outline: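 σ2-expressing Expi293 membranes were made by osmotic lysis (20 mM HEPES pH 7.5, 2 mM MgCl2), spun at 20,000 × g, and kept in 50 mM Tris pH 8.0 at −80 °C. Assay buffer: 50 mM Tris pH 8.0, 0.1% BSA, 10 nM [3H]-DTG and graded competitor; 37 °C, 90 min. 10 μM haloperidol set nonspecific binding. Filtration, scintillation counting; Ki by Cheng-Prusoff using measured probe Kd.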
# [2] = tested on: σ2 mutants (His21, Gln77); test: Competition binding in σ2 receptor mutants disrupting water coordination; set-up: species or system human
# Outline: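 Expi293 membranes carrying wild-type or mutant σ2 (lysed osmotically in 20 mM HEPES pH 7.5, 2 mM MgCl2; pellet at 20,000 × g), in 50 mM Tris pH 8.0, 0.1% BSA, with 10 nM [3H]-DTG and graded competitor. Incubated 37 °C, 90 min, shaking. Filtered on PEI-soaked glass fibre, scintillation counted. Nonspecific binding with 10 μM haloperidol. Ki by Cheng-Prusoff; three technical replicates, mean ± SEM.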
# mice = test: Rotarod; format: in vivo; details: 1 hour or 24 hours post-injection; Z1665845742 10 mg/kg, Z4857158944 20 mg/kg, Z4446724338 10 mg/kg
# σ1 receptor = σ1 receptor (Homo sapiens, UniProt Q99720); test: Competition binding versus σ1 receptor; details: read-out: Ki (nM) σ1
# Chain of σ1 receptor (Q99720 whole entry, species assumed): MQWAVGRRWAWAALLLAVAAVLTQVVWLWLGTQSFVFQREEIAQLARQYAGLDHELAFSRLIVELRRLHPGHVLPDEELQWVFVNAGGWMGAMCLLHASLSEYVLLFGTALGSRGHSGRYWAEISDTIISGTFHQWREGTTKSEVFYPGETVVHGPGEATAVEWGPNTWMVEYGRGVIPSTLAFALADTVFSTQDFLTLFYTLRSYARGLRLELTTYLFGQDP
Compound,Ki (σ1 receptor),Selectivity (σ1/σ2) (human σ2 receptor),Ki (human σ2 receptor),also measured
"COc1cccc2c1CCCC2CCCN1CCN(C2CCCCC2)CC1 (stereo not shown) [PB28, reference compound]",,,,"AUC0→t (AUClast) ([1]; brain): 229000 ng·min/mL (g); AUC0→∞ (AUCinf_obs) ([1]; brain): 240000 ng·min/mL (g); Cmax ([1]; brain): 948 ng/mL (g); Kel (Lambda_z) ([1]; brain): 0.00706 min⁻¹; T1/2 (HL_Lambda_z) ([1]; brain): 1.64 h; Tmax ([1]; brain): 1 h; AUC0→t (AUClast) ([1]; plasma): 8640 ng·min/mL (g); AUC0→∞ (AUCinf_obs) ([1]; plasma): 45900 ng·min/mL (g); Cmax ([1]; plasma): 42 ng/mL (g); Kel (Lambda_z) ([1]; plasma): 0.000937 min⁻¹; T1/2 (HL_Lambda_z) ([1]; plasma): 12.3 h; Tmax ([1]; plasma): 1 h; mice in which anti-allodynic effects were observed (SNI mice; systemic injection, 30 mg/kg): 60%"
CCCN1CCC=C(c2cc(-c3ccc(C)cc3)no2)C1 [PD-144418],,,,"anti-allodynic effect, mechanical thresholds versus vehicle (SNI mice): anti-allodynia; anti-allodynia 24 or 48 hours post-injection (SNI mice; tested at 1, 24 and 48 hours after dosing): not sustained"
c1ccc(CCCN2CCC(c3nnc4ccccn34)CC2)cc1 [Z163048780],,,,pKi (human σ2 receptor): < 5.00
C1=C(c2c[nH]c3ccccc23)CCN(CCCc2ccccc2)C1 [Z295861754],,,,decrease in σ2 affinity (human σ2 receptor; versus parent Z1241145220): 8 fold
C1=C(c2c[nH]c3ncccc23)CCN(CCCc2ccccc2)C1 [Z1241145220],,,,reduction of affinity on mutation ([2]; Gln77 mutant versus wild-type σ2): about 10 fold; reduction of affinity on mutation ([2]; His21 mutant versus wild-type σ2): about 10 fold; pKi (human σ2 receptor): 8.43
OC(CCc1ccccc1)CN1CCC(c2nnc3ccccn23)CC1 (stereo not shown) [Z1665798906],,,,σ2 activity in words (human σ2 receptor): σ2 inactive
OC(CCc1ccccc1)CN1CC=C(c2c[nH]c3ncccc23)CC1 (stereo not shown) [Z1665845742],,,,"sedation or motor impairment on the rotarod (mice): No sedation or motor impairment; AUC0→t (AUClast) ([1]; brain): 436000 ng·min/mL (g); AUC0→∞ (AUCinf_obs) ([1]; brain): 509000 ng·min/mL (g); Cmax ([1]; brain): 3150 ng/mL (g); Kel (Lambda_z) ([1]; brain): 0.000928 min⁻¹; T1/2 (HL_Lambda_z) ([1]; brain): 12.4 h; Tmax ([1]; brain): 0.333 h; AUC0→t (AUClast) ([1]; plasma): 99000 ng·min/mL (g); AUC0→∞ (AUCinf_obs) ([1]; plasma): 112000 ng·min/mL (g); Cmax ([1]; plasma): 968 ng/mL (g); Kel (Lambda_z) ([1]; plasma): 0.00374 min⁻¹; T1/2 (HL_Lambda_z) ([1]; plasma): 3.08 h; Tmax ([1]; plasma): 0.333 h; anti-allodynic effect, mechanical thresholds versus vehicle (SNI mice): anti-allodynic; selectivity for σ2 over σ1 (human σ2 receptor): 47 fold; pKi (human σ2 receptor): 8.30"
C[C@@H](C(=O)N(C)Cc1cccc(F)c1)N1CC=C(c2c[nH]c3ncccc23)CC1 [ZINC000533478938],1470 nM,43,34.5 nM,
CC(C)(NCc1ccc2c(c1)OCCO2)[C@H](O)c1ccccc1 [ZINC000895657866],990 nM,46,21.4 nM,

# Continued, in another order:
Ki (σ1 receptor),Selectivity (σ1/σ2) (human σ2 receptor),Ki (human σ2 receptor),Compound,also measured
32.7 nM,4.9,6.7 nM,N/C(=N\Cc1ccc(F)cc1Br)NCC1CCC1 [ZINC000170908795],
2.9 nM,0.1,33.7 nM,Cc1ccc([C@H]2CCN(CC3(O)CCC3)C2)c(C)c1 [ZINC000348332392],
128 nM,30,4.3 nM,C[C@@H](c1ccccc1)[C@@H](O)CN1CCC(c2c[nH]c3ncccc23)CC1 [ZINC000450573233],
16.2 nM,1.6,10 nM,Cc1ccc(CCC2CCN(C(=O)CN3C[C@@H]4CC[C@@H](O)[C@H]4C3)CC2)cc1 [ZINC000544117725],
4.9 nM,2,2.4 nM,CC1CCC(O)(CN2CC(Cc3ccc(F)c(F)c3)C2)CC1 (stereo not shown) [ZINC000548355486],
4.6 nM,0.1,67.8 nM,Cc1ccc(CC2CN(CC3(O)CCSCC3)C2)cc1 [ZINC000656714762],
1190 nM,18,67.3 nM,O[C@@]1(CNCc2cccc3c2OCC3)CCc2ccccc21 [ZINC000921927365],
13.4 nM,5.6,2.4 nM,CC(C)CCO[C@@H]1CCN(C[C@H]2CC3(CCCCC3)CO2)C1 [ZINC001196519317],
1.6 nM,0.1,27 nM,Fc1c(CN2CCN(C[C@@H]3CCCO3)CC2)ccc(Br)c1Cl [ZINC001237901728],
53 nM,11.3,4.7 nM,O[C@@H](COCc1ccccc1F)CN1CC(Cc2ccccc2C(F)(F)F)C1 [ZINC001254761628],
1.7 nM,0.3,5.2 nM,CC[C@@H](CO)N1CCC(CCc2ccc(F)cc2F)CC1 [ZINC001460312963],
